The species named for one data set is Oryctolagus cuniculus. In words: Concentration required to inhibit PAF (5*10e-8 M) induced platelet aggregation in rabbit platelet rich plasma(PRP) by 50%. In kind it is functional, organism-based. In a few lines:
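Rabbit PRP came from blood spun at 800 rpm for 15 min at room temperature, with platelet counts of 350 000–550 000/µL. PRP was equilibrated 1–2 min at 37 °C in an aggregometer. It was preincubated 5 min with test compound (final 10^-8 to 10^-5 M; methanol stock diluted in saline) or saline, then challenged with L-C16-PAF. IC50 was taken from concentration–response curves of aggregation magnitude and averaged over separate determinations.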

Data set [1] concerns Mus musculus. Briefly: Compound was evaluated for PAF-induced lethality in mouse (intraperitoneally at a dose of 1.0 mg/kg in saline 0.5 hr before lethal intravenous PAF challenge 75-150 mg/kg); 16/27. Conditions: in vivo. In kind it is ADME, organism-based. Also on record: dose 1 mg/kg. The procedure, abridged:
(§1)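 Female Swiss-Webster mice (20-25 g) received test compound ip in saline (10 mL/Kg); controls got saline alone. The PAF dose was chosen daily from small pilot groups. Survival was scored at 1.5 h and recorded as dead/total.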

The subject of data set [2] is Mus musculus. In words: Compound was evaluated for PAF-induced lethality in mouse (intraperitoneally at a dose of 1.0 mg/kg in saline 0.5 hr before lethal intravenous PAF challenge 75-150 mg/kg). Also on record: dose 1 mg/kg, route intraperitoneal. The format is ADME, organism-based. The settings on record: in vivo. In a few lines:
as §1

The test system of data set [3] is Mus musculus. Briefly: Compound was evaluated for PAF-induced lethality in mouse (intraperitoneally at a dose of 1.0 mg/kg in saline 0.5 hr before lethal intravenous PAF challenge 75-150 mg/kg); 8/12. In kind it is ADME, organism-based. Also on record: dose 1 mg/kg, route intravenous. The settings on record: in vivo. In a few lines:
as §1

Among the data in ChEMBL document CHEMBL1125559, “Analogues of platelet activating factor. 7. Bis-aryl amide and bis-aryl urea receptor antagonists of PAF” (J Med Chem, 1992) are IC50, Dead/total and Lethality values, retold here.

Molecule `CCCCCCCCCCCCCCOc1ccc(OC)cc1CN(C(C)=O)c1cccc(C[n+]2csc(C)c2)c1.[Br-]` displayed an IC50 in the data set listed under Oryctolagus cuniculus of 320 nM. In the data set on Mus musculus [1], this molecule had a Dead/total of 16. This molecule yielded a Lethality in the data set on Mus musculus [2] of 59%.

As for `CCCCCCCCCCCCCCOc1ccc(CC(=O)Nc2ccc(C[n+]3csc(C)c3)cc2)cc1.[Br-]`, the midpoint of inhibition in the data set filed under Oryctolagus cuniculus, the IC50, lay at 600 nM. In addition, in the data set on Mus musculus [3], the Dead/total stood at 8. In the data set on Mus musculus [2], this molecule displayed a Lethality of 80%.
